Results from ChEMBL document CHEMBL3232794, “Synthesis and evaluation of 2-anilinopyrimidines bearing 3-aminopropamides as potential epidermal growth factor receptor inhibitors” (Eur J Med Chem, 2014).
pIC50: −log10 of the molar value. Activity calls are given as the source filed them. No cut-off for these calls is given here.

How the values were obtained:
A549 = experiment: cells; type: functional, cell-based; conditions: Homo sapiens, A549, 72 h
A-431 = experiment: cells; type: functional, cell-based; conditions: Homo sapiens, A-431, 72 h
NCI-H1975 [1] = experiment: Antiproliferative activity against human NCI-H1975 cells harboring EGFR L858R/T790M mutant after 72 hrs by MTT assay; type: functional, cell-based; conditions: NCI-H1975, 72 h
[2] = biological target: Epidermal growth factor receptor (Homo sapiens, UniProt P00533)
cells [3] = type: functional, cell-based; conditions: Homo sapiens, BEAS-2B, 72 h
[4] = biological target: Epidermal growth factor receptor (Homo sapiens, UniProt P00533, L858R); type: protein assay
cells [5] = type: ADME, cell-based; conditions: Homo sapiens, 16HBE14o-, 72 h
cells [6] = type: functional, cell-based; conditions: Homo sapiens, HCC827, 72 h
[7] = biological target: Epidermal growth factor receptor (Homo sapiens, UniProt P00533, L858R/T790M); type: protein assay
NCI-H1975 [8] = experiment: Induction of NO production in human NCI-H1975 cells harboring EGFR L858R/T790M mutant at 100 uM incubated for 150 mins; type: functional, cell-based
Method in brief: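 H1975 or 16HBE cells (1 × 10⁶/well) exposed to 100 µM compound for 150 min, then harvested and lysed. Lysates mixed with Griess reagent for 10 min and absorbance read at 540 nm. Nitrite quantified against a […] standard curve, with diluent-treated cells as background.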

[9] = biological target: RAC-alpha serine/threonine-protein kinase (Homo sapiens) (UniProt P31749); experiment: Inhibition of Akt phosphorylation in human H1975 cells harboring EGFR L858R/T790M mutant at 1 uM by Western blotting analysis; type: cell-based
Method in brief: (§1)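 Lysates (50 µg/lane) separated on 7.5% SDS-PAGE and blotted to nitrocellulose. Probed for total and phospho-EGFR (Tyr1068), Akt (Ser473) and ERK (Thr202/Tyr204) plus β-actin; HRP secondaries with ECL detection.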

[10] = GSH reactivity assessed as compound remaining at 50 uM after 1 hr at pH 7.4 by LC-UV analysis; type: physicochemical; conditions: read-out: Activity
Method in brief: (§2)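 Freshly prepared thiol (DTT, reduced GSH or L-cysteine; 2 mM) added to PBS pH 7.4 containing test compound, incubated 1 h at 37 °C. Remaining parent measured by HPLC-UV (C18, 281 nm); mean ± SD, n = 3.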

[11] = Chemical stability of the compound in buffer solution assessed as compound remaining at 50 uM at pH 7.4 after 24 hrs by LC-UV analysis; type: physicochemical; conditions: read-out: Stability
Method in brief: (§3)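 1 mM DMSO stocks diluted to 50 µM final (5% v/v DMSO) in prewarmed 0.01 M PBS pH 7.4 or 0.01 M borate buffer pH 9.0. Incubated at 37 °C for 24 h, mixed with equal volume acetonitrile, analysed by C18 RP-HPLC with UV detection at 281 nm; percent remaining, mean ± SD, n = 3.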

Plasma = experiment: (§4) Stability of the compound in rat plasma assessed as compound remaining at 50 uM at pH 7.4 after 24 hrs by LC-UV analysis; type: ADME, cell-free; conditions: pH 7.4, 24 h, 50 µM, BLD = below limit of detection
Method in brief: (§5)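 Rat plasma diluted to 50% (v/v) with 0.1 M PBS pH 7.4 and spiked with compound from a DMSO stock, then incubated 24 h at 37 °C. Two volumes acetonitrile added, centrifuged (4 °C, 14,000 g, 15 min), supernatant run on RP-HPLC with UV at 281 nm; percent remaining, n = 3.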

[12] = DTT reactivity assessed as compound remaining at 50 uM after 1 hr at pH 7.4 by LC-UV analysis; type: physicochemical; conditions: read-out: Activity
Method in brief: as §2

[13] = Chemical stability of the compound in buffer solution assessed as compound remaining at 50 uM at pH 9 after 24 hrs by LC-UV analysis; type: physicochemical
Method in brief: as §3

[14] = L-cysteine reactivity assessed as compound remaining at 50 uM after 1 hr at pH 7.4 by LC-UV analysis; type: physicochemical; conditions: read-out: Activity
Method in brief: as §2

HCC827 = experiment: Antiproliferative activity against gefitinib-sensitive human HCC827 cells bearing EGFR del E746_A750 mutant at 5 uM after 72 hrs by MTT assay in presence of 1 to 20 uM haemoglobin NO scavenger; type: functional, cell-based; conditions: in the assay text read “24 hrs” for “72 hrs”
Method in brief: (§6)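 Cells pretreated 1 h with hemoglobin (0, 1, 5, 10 or 20 µM) as NO scavenger, then exposed to 5 µM test compound for 24 h; growth read by MTT assay.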

[15] = test system: Epidermal growth factor receptor (Homo sapiens), P00533 [L858R,T790M]; experiment: Inhibition of EGFR phosphorylation in human H1975 cells harboring EGFR L858R/T790M mutant by Western blotting analysis; type: cell-based
Method in brief: as §1

H1975 = conditions: Homo sapiens, at 1 µM
NCI-H1975 [16] = experiment: Antiproliferative activity against human NCI-H1975 cells harboring EGFR L858R/T790M mutant at 5 uM after 72 hrs by MTT assay in presence of 1 to 20 uM haemoglobin NO scavenger; type: functional, cell-based; conditions: in the assay text read “24 hrs” for “72 hrs”
Method in brief: as §6

[17] = test system: Epidermal growth factor receptor (Homo sapiens), P00533 [L858R,T790M]; conditions: H1975, at 1 µM
[18] = test system: Epidermal growth factor receptor (Homo sapiens), P00533 [L858R,T790M]; experiment: Inhibition of EGFR phosphorylation in human H1975 cells harboring EGFR L858R/T790M mutant at 0.1 uM by Western blotting analysis; type: cell-based
Method in brief: as §1

[19] = as §4; type: ADME, cell-free; conditions: pH 7.4, read-out: Stability
Method in brief: as §5

Epidermal growth factor receptor (Homo sapiens, UniProt P00533, L858R), sequence (P00533 25-1210 L858R limits assumed): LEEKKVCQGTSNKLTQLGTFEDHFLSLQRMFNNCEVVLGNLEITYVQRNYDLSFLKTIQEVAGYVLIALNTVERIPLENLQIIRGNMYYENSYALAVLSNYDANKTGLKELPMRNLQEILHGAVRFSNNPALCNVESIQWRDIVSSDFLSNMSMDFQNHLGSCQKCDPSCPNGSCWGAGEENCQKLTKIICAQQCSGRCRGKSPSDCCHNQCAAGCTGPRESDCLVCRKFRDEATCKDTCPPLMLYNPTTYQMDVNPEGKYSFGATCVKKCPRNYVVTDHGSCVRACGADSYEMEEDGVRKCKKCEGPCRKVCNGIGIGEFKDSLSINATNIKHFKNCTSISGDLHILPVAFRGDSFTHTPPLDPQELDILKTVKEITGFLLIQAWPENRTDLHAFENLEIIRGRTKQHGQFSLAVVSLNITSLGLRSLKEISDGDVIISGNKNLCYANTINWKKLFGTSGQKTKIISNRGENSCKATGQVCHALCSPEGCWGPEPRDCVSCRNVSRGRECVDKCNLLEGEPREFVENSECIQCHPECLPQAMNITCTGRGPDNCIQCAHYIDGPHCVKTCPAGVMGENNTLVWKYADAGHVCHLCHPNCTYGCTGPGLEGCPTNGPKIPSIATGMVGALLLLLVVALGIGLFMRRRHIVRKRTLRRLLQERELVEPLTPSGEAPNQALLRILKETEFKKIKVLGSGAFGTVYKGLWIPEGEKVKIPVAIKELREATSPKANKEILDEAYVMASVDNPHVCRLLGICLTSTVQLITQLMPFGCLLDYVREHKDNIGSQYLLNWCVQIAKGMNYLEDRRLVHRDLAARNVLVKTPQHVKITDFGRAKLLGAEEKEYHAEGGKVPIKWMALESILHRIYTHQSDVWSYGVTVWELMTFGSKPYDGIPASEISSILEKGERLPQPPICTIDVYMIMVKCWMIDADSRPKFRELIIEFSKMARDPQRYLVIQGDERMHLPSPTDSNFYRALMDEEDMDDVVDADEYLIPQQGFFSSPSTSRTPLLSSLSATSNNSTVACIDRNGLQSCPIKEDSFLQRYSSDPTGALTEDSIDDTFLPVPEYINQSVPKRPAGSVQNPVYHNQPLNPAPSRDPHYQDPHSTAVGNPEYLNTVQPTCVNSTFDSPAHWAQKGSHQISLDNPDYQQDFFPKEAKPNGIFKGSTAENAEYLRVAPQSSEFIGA
Epidermal growth factor receptor (Homo sapiens, UniProt P00533, L858R/T790M), sequence (P00533 25-1210 T790M/L858R limits assumed): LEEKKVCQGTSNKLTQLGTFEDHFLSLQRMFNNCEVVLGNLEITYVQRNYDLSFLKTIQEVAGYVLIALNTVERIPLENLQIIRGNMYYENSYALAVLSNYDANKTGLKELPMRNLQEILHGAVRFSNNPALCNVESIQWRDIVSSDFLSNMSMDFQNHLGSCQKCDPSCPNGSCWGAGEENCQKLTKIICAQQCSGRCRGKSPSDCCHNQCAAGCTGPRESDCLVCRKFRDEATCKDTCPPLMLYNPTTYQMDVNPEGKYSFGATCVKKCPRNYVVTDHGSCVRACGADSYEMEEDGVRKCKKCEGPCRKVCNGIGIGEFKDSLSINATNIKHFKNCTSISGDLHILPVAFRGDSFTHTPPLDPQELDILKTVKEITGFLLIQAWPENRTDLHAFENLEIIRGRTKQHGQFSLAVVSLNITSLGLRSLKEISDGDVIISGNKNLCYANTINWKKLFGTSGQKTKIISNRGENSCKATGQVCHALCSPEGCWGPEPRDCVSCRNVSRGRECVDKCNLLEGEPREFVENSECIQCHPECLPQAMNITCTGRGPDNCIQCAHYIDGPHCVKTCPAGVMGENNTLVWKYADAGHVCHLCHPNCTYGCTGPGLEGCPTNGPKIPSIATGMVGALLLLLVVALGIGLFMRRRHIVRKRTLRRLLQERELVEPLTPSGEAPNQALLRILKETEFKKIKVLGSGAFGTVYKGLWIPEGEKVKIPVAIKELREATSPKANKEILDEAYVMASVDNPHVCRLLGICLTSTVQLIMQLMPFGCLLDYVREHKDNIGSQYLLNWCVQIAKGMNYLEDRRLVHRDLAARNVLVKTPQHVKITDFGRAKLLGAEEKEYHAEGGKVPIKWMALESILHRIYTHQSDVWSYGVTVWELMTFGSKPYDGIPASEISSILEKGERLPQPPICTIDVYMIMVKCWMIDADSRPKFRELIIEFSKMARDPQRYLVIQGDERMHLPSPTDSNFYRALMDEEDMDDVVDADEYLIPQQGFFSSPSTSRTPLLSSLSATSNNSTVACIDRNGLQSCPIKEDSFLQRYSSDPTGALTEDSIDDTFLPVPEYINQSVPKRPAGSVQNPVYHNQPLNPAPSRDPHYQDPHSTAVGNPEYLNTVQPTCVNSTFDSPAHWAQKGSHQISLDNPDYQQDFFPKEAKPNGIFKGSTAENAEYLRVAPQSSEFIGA
Epidermal growth factor receptor (Homo sapiens, UniProt P00533), sequence (P00533 whole entry): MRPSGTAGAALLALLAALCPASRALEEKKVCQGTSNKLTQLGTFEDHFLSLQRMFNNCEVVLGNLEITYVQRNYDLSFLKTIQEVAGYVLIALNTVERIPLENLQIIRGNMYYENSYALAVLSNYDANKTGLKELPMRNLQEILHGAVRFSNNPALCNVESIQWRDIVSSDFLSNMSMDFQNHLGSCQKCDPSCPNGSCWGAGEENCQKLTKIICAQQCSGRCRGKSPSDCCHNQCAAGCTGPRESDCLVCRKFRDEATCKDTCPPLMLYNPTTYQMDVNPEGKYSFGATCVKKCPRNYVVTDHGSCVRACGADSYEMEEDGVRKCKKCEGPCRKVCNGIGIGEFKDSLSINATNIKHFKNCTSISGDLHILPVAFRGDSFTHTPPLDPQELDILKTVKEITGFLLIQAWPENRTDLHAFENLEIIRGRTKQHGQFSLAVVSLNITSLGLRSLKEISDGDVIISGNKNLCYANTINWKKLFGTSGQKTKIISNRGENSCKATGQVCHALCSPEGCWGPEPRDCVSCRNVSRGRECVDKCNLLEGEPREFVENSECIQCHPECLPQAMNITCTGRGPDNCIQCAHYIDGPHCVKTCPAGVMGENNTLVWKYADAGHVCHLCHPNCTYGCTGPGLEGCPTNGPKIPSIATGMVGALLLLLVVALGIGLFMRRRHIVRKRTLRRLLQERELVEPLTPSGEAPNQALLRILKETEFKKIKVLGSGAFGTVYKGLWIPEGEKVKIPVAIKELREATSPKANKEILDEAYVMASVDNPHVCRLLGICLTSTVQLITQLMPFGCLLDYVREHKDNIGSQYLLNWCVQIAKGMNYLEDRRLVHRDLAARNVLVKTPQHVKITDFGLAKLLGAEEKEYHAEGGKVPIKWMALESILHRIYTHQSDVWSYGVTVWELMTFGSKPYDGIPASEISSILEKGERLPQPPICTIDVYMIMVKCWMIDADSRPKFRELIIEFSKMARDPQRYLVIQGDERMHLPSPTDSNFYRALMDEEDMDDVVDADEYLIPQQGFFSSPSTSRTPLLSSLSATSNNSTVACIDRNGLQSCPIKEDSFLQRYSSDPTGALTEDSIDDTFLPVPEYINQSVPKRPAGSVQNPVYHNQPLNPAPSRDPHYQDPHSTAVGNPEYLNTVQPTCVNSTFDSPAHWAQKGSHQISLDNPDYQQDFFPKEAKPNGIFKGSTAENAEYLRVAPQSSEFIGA
Epidermal growth factor receptor (Homo sapiens), P00533 [L858R,T790M], sequence (P00533 whole entry T790M/L858R, looked up): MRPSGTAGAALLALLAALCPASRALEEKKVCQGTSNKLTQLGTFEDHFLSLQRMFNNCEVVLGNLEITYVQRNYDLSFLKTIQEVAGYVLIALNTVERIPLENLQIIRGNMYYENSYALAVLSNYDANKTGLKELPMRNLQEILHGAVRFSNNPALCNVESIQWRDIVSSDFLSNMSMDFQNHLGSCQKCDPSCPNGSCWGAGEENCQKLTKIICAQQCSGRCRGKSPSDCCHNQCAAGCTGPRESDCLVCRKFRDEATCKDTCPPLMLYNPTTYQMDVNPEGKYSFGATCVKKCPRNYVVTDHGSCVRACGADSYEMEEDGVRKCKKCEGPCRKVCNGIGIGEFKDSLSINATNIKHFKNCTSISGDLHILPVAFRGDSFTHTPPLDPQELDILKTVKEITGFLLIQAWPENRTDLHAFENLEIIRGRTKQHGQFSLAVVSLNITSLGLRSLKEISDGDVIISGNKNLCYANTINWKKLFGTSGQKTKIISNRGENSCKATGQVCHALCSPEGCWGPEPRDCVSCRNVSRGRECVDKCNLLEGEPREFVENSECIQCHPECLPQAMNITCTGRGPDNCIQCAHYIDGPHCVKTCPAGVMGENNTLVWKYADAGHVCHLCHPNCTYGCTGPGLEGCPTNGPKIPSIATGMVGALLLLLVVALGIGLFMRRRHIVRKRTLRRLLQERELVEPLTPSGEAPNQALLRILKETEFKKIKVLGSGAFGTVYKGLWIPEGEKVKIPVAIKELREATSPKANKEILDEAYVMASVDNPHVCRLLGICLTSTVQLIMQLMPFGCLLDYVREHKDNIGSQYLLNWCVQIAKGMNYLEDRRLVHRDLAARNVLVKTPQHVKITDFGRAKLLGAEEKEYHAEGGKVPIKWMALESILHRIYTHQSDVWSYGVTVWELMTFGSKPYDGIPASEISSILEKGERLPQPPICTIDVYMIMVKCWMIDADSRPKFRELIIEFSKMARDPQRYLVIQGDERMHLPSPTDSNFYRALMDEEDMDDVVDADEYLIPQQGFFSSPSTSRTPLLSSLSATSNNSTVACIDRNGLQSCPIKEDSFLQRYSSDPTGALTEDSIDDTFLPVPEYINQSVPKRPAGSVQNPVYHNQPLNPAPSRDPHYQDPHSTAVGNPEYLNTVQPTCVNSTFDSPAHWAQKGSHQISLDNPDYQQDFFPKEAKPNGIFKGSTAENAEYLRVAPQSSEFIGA

SMILES | pIC50 (A549) | pIC50 (A-431) | pIC50 (NCI-H1975 [1]) | pIC50 [2] | pIC50 (cells [3]) | pIC50 [4] | pIC50 (cells [5]) | pIC50 (cells [6]) | pIC50 [7] | also measured
COc1cc(N2CCN(C)CC2)ccc1Nc1ncc(Cl)c(Oc2cccc(NC(=O)CCN3CCOCC3)c2)n1 | 5.58 | 5.41 | 5.99 | < 5.00 | 5.64 | < 5.00 | 5.44 | 6.05 | < 5.00 | –
COc1cc2ncnc(Nc3ccc(F)c(Cl)c3)c2cc1OCCCN1CCOCC1 | – | – | – | – | – | – | – | – | – | Activity (NCI-H1975 [8]): Active; inhibition [9]: inactive
CCOC(=O)N1CCN(CCC(=O)Nc2cccc(Oc3nc(Nc4ccc(N5CCN(C)CC5)cc4OC)ncc3Cl)c2)CC1 | 5.28 | 5.34 | 5.80 | 6.16 | 5.24 | 5.62 | 5.43 | 6.05 | 6.27 | –
COc1cc(N2CCN(C)CC2)ccc1Nc1ncc(Cl)c(Oc2cccc(NC(=O)CCN3CCCC3)c2)n1 | 5.92 | 6.09 | 6.57 | 6.28 | 5.72 | 6.37 | 5.95 | 6.68 | 7.06 | –
COc1cc(N2CCN(C)CC2)ccc1Nc1ncc(Cl)c(Oc2cccc(NC(=O)CCN(C)C)c2)n1 | 6.03 | 6.26 | 6.81 | 6.20 | 6.21 | 6.09 | 5.94 | 6.58 | 6.74 | –
C=CC(=O)Nc1cccc(Oc2nc(Nc3ccc(N4CCN(C)CC4)cc3OC)ncc2Cl)c1 | – | – | 7.34 | – | – | – | – | 8.10 | – | remaining at 1 h, 50 µM [10]: 73.5%; remaining at 24 h, 50 µM [11]: 101%; Stability (Plasma): BLD; remaining at 1 h, 50 µM [12]: 11.3%; Stability ([13]; buffer, pH 9, 24 h, 50 µM, BLD = below limit of detection): BLD; remaining at 1 h, 50 µM [14]: 12.2%
COc1cc(N2CCN(C)CC2)ccc1Nc1ncc(Cl)c(Oc2cccc(NC(=O)CCN3CCN(CCOc4no[n+]([O-])c4S(=O)(=O)c4ccccc4)CC3)c2)n1 | 5.08 | 5.35 | 6.97 | 6.70 | 5.47 | 6.58 | 5.54 | 6.89 | 6.58 | inhibition (HCC827): inactive; inhibition [15]: Dose-dependent effect; inhibition (H1975): Active; inhibition (NCI-H1975 [16]): inactive; Activity (NCI-H1975 [8]): Active; inhibition [17]: Active; inhibition [9]: Active; inhibition [18]: Active
COc1cc(N2CCN(C)CC2)ccc1Nc1ncc(Cl)c(Oc2cccc(NC(=O)CCN3CCN(CCO)CC3)c2)n1 | 5.55 | 6.20 | 6.03 | 5.62 | 5.78 | 5.23 | 5.69 | 6.10 | 5.62 | remaining at 1 h, 50 µM [10]: 100%; remaining at 24 h, 50 µM [11]: 99.5%; remaining at 24 h, 50 µM [19]: 105%; remaining at 1 h, 50 µM [12]: 101%; remaining at 24 h, 50 µM ([13]; buffer solution, pH 9, read-out: Stability): 81.4%; remaining at 1 h, 50 µM [14]: 101%
COc1cc(N2CCN(C)CC2)ccc1Nc1ncc(Cl)c(Oc2cccc(NC(=O)CCN3CCCCC3)c2)n1 | 5.95 | 6.39 | 6.75 | 5.00 | 6.44 | 5.34 | 6.01 | 6.47 | 5.66 | –
COc1cc(N2CCN(C)CC2)ccc1Nc1ncc(Cl)c(Oc2cccc(NC(=O)CCN3CCN(C)CC3)c2)n1 | 5.99 | 6.26 | 5.98 | 5.13 | 6.39 | 5.00 | 5.76 | 5.82 | 5.33 | –
CCN(CC)CCC(=O)Nc1cccc(Oc2nc(Nc3ccc(N4CCN(C)CC4)cc3OC)ncc2Cl)c1 | 6.00 | 6.54 | 6.78 | 6.06 | 6.36 | 6.09 | 6.21 | 6.60 | 6.74 | –
